Experimental data taken from ChEMBL document CHEMBL4177577, “Lipophilic methylene violet analogues as modulators of mitochondrial function and dysfunction” (Bioorg Med Chem, 2017).
Values belong to the molecule of their own block, whether it stands above or below them. Active and inactive are the calls of the source. The rule behind the calls is not given here.

Legend:
[1] = Induction of mitochondrial membrane potential preservation in human Friedreich's ataxia lymphocytes assessed as JC1 dye aggregates level at 5 uM pre-incubated for 16 hrs by JC1 staining based assay (reference value: 69.8%)
[2] = tested on: Friedreich's ataxia fibroblast (Homo sapiens); assay: Cytoprotection against buthionine sulfoximine-induced cytotoxicity in human Friedreich's ataxia fibroblasts assessed as increase in cell viability at 25 to 1000 nM pre-incubated before buthionine sulfoximine challenge for 48 hrs by Live/Dead cell viability assay
[3] = Reduction in ATP level in human Friedreich's ataxia lymphocytes at 5 uM incubated for 24 hrs by luminescence based assay; type: ADME, cell-based; details: friedreich's ataxia lymphocyte
In short: (§1)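 Lymphocytes (2×10^5 cells/mL) were treated with compound at final 0.1, 0.5 or 5 μM (DMSO <0.5%) in glucose-free medium (25 mM galactose) for 24 h at 37 °C. Total intracellular ATP was read by a bioluminescence kit and given as % of untreated control. Data are the mean of at least three independent experiments.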

[4] = tested on: Friedreich's ataxia lymphocyte; assay: Cytoprotection against rotenone-induced cytotoxicity in human Friedreich's ataxia lymphocytes assessed as increase in cell viability at 0.25 and 2.5 uM pre-incubated for 12 hrs in glucose-free media followed by rotenone challenge for 24 hrs by Live/Dead cell viability assay; type: functional, cell-based
In short: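 FRDA lymphocytes (5×10^5 cells/mL) in glucose-free medium with 25 mM galactose were pretreated with compounds at 37 °C, then exposed to 50 nM rotenone for 24 h. Cells were stained with 0.1 μM calcein AM and 0.2 μM EthD-1 for 15 min at 37 °C and run on flow cytometry (10,000 events). Live cells are given as % of control; two independent runs in duplicate.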

Bos taurus = organism: Bos taurus; assay: Effect on NADH-ubiquinone oxidoreductase in bovine heart submitochondrial particles assessed as induction of electron flow from complex-1 by measuring NADH oxidation at 5 uM in presence of 50 nM rotenone using NADH and coenzyme Q1 by spectrophotomery
In short: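 Submitochondrial particles (30 μg/mL) were preincubated 5 min at 30 °C with compound in 50 mM phosphate buffer, pH 7.4, with 0.25 M sucrose, 1 mM MgCl₂, 2 μM antimycin A and 2 mM KCN. The reaction was started with 75 μM NADH plus 15 μM coenzyme Q₁, and NADH loss was followed at 340 nm. Values are the mean of two independent experiments in duplicate.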

[5] = tested on: Friedreich's ataxia lymphocyte; assay: Increase in ATP level in human Friedreich's ataxia lymphocytes at 0.5 uM incubated for 24 hrs by luminescence based assay; type: functional, cell-based
In short: as §1

[6] = Cytotoxicity in human Friedreich's ataxia lymphocytes assessed as reduction in cell viability at 2.5 uM incubated for 24 hrs by Live/Dead cell viability assay; type: cell-based; details: friedreich's ataxia lymphocyte
In short: (§2)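 FRDA lymphocytes (5×10^5 cells/mL) were kept in glucose-free medium (25 mM galactose) with compound at 37 °C and 5% CO₂ for 24 or 48 h. Cells were washed, stained with 0.1 μM calcein AM (live) and 0.2 μM EthD-1 (dead) for 15 min at 37 °C and analysed by flow cytometry (10,000 events). Duplicates were run in two independent runs.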

[7] = Induction of mitochondrial membrane potential preservation in human Friedreich's ataxia lymphocytes assessed as JC1 dye monomer level at 5 uM pre-incubated for 16 hrs by JC1 staining based assay (reference value: 10.1%)
[8] = tested on: Friedreich's ataxia lymphocyte; assay: Inhibition of ROS generation in human Friedreich's ataxia lymphocytes at 250 and 2500 nM incubated for 16 hrs by DCFH-DA staining based FACS method; type: functional, cell-based
In short: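 FRDA lymphocytes (GM15850; 5×10^5 cells/mL) were pretreated with compound for 16 h at 37 °C, then exposed to 5 mM diethyl maleate for 80 min to deplete glutathione. Cells were loaded with 10 μM DCFH-DA in PBS with 20 mM glucose for 25 min at 37 °C and DCF was read by flow cytometry (10,000 events). Median fluorescence is given as % of the DEM-treated control; duplicates in two runs.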

[9] = Cytotoxicity in human Friedreich's ataxia lymphocytes assessed as reduction in cell viability at 2.5 uM incubated for 48 hrs by Live/Dead cell viability assay; type: cell-based; details: friedreich's ataxia lymphocyte
In short: as §2

[10] = tested on: Friedreich's ataxia lymphocyte; assay: Increase in ATP level in human Friedreich's ataxia lymphocytes at 0.1 uM incubated for 24 hrs by luminescence based assay; type: functional, cell-based
In short: as §1

[11] = tested on: Friedreich's ataxia lymphocyte; assay: Effect on ATP level in human Friedreich's ataxia lymphocytes at 100 to 5000 nM incubated for 24 hrs by luminescence based assay; type: functional, cell-based
In short: as §1

[12] = tested on: Friedreich's ataxia lymphocyte; assay: Effect on ATP level in human Friedreich's ataxia lymphocytes at 100 nM incubated for 24 hrs by luminescence based assay; type: functional, cell-based
In short: as §1

Activity (Bos taurus): Active
SMILES: CCCCCCCCCCCCCCCN(CCCC)c1ccc2nc3ccc(=O)cc-3sc2c1
Activity [1]: 89.3% | Activity [2]: Dose-dependent effect | Activity [3]: Toxic | Activity [4]: Active | Activity [5]: Active | Activity [6]: Non-Toxic | Activity [7]: 10.6% | ROS generation inhibition (qualitative) [8]: Dose-dependent effect | Activity [9]: Non-Toxic | Activity [10]: Active

SMILES: CCCCCCCCCCCCCCCN(CCCCCCCCCCCCCCC)c1ccc2nc3ccc(=O)cc-3sc2c1
Activity [1]: 88.2% | Activity [2]: Dose-dependent effect | Activity [4]: Active | Activity [6]: Non-Toxic | Activity [7]: 11.7% | ROS generation inhibition (qualitative) [8]: Active | Activity [9]: Non-Toxic | Activity [11]: inactive

Activity (Bos taurus): Active
SMILES: CN(C)c1ccc(C(=C2C=CC(=[N+](C)C)C=C2)c2ccc(N(C)C)cc2)cc1.[Cl-] [GENTIAN VIOLET]
Activity [1]: 72.6% | Activity [4]: Active | Activity [7]: 27.3% | Activity [12]: inactive | ROS generation inhibition (qualitative) [8]: Active

Activity (Bos taurus): Active
SMILES: CN(C)c1ccc2nc3ccc(=[N+](C)C)cc-3sc2c1
Activity [4]: Active | Activity [12]: inactive

SMILES: CCCCCCCCCCCCCCCN(C)c1ccc2nc3ccc(=O)cc-3sc2c1
Activity [1]: 85.2% | Activity [2]: Dose-dependent effect | Activity [3]: Toxic | Activity [4]: Active | Activity [5]: Active | Activity [6]: Non-Toxic | Activity [7]: 14.7% | ROS generation inhibition (qualitative) [8]: Dose-dependent effect | Activity [9]: Non-Toxic | Activity [10]: Active

SMILES: CCCCN(CCCC)c1ccc2nc3ccc(=O)cc-3sc2c1
Activity [1]: 74.2% | Activity [2]: Dose-dependent effect | Activity [4]: Active | Activity [7]: 25.6% | Activity [12]: inactive | ROS generation inhibition (qualitative) [8]: Active | Activity [9]: Toxic

SMILES: CN(C)c1ccc2nc3ccc(N(C)C)cc3[s+]c2c1.[Cl-] [METHYLENE BLUE ANHYDROUS]
Activity [1]: 41.7% | Activity [6]: Toxic | Activity [7]: 58.1% | Activity [9]: Toxic

SMILES: CCCCCCCCCCN(CCCCCCCCCC)c1ccc2nc3ccc(=O)cc-3sc2c1
Activity [1]: 85.7% | Activity [2]: Dose-dependent effect | Activity [4]: Active | Activity [6]: Non-Toxic | Activity [7]: 14.3% | ROS generation inhibition (qualitative) [8]: Active | Activity [9]: Non-Toxic | Activity [11]: inactive
